Results on 8 compounds are retold here after ChEMBL document CHEMBL5370663, “Neurite Outgrowth-Inducing Drimane-Type Sesquiterpenoids Isolated from Cultures of the Polypore Abundisporus violaceus MUCL 56355” (J Nat Prod, 2023).

Activity calls are given as the source filed them. No cut-off for these calls is given here.

The test system of data set [1] is Schizosaccharomyces pombe. The data set is described as follows: Antifungal activity against Schizosaccharomyces pombe DSM 70572 assessed as fungal growth inhibition at 66.7 to 0.52 microg/ml incubated overnight by serial dilution assay. In kind it is functional, organism-based. Particulars: dose 66.7-0.52 µg/ml. An outline of the steps:
(§1)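 Broth microdilution MIC. Compounds diluted in methanol across 66.7–0.52 μg/mL; incubated overnight. MIC is the lowest concentration with no visible growth of the test strain. Positive controls were ciprofloxacin, kanamycin, gentamycin and oxytetracycline for bacteria and nystatin for fungi.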

For another data set, the system named is Staphylococcus aureus. The data set is described as follows: Antibacterial activity against Staphylococcus aureus DSM 346 assessed as bacterial growth inhibition at 66.7 to 0.52 microg/ml incubated overnight by serial dilution assay. In kind it is functional, organism-based. To be noted: dose 66.7-0.52 µg/ml. A digest of the protocol:
as §1

The subject of the next data set is Bacillus subtilis. The data set is described as follows: Antibacterial activity against Bacillus subtilis DSM 10 assessed as bacterial growth inhibition at 66.7 to 0.52 microg/ml incubated overnight by serial dilution assay. In kind it is functional, organism-based. To be noted: dose 66.7-0.52 µg/ml. A digest of the protocol:
as §1

For the next data set, the system named is Acinetobacter baumannii. In words: Antibacterial activity against Acinetobacter baumannii DSM 30008 assessed as bacterial growth inhibition at 66.7 to 0.52 microg/ml incubated overnight by serial dilution assay. The data set is classed as functional, organism-based. To be noted: dose 66.7-0.52 µg/ml. A digest of the protocol:
as §1

The test system of another data set is Escherichia coli. In words: Antibacterial activity against Escherichia coli DSM 1116 assessed as bacterial growth inhibition at 66.7 to 0.52 microg/ml incubated overnight by serial dilution assay. Particulars: dose 66.7-0.52 µg/ml. In kind it is functional, organism-based. An outline of the steps: as §1
The test system of data set [2] is Chromobacterium violaceum. The data set is described as follows: Antibacterial activity against Chromobacterium violaceum DSM 30191 assessed as bacterial growth inhibition at 66.7 to 0.52 microg/ml incubated overnight by serial dilution assay. The data set is classed as functional, organism-based. To be noted: dose 66.7-0.52 µg/ml. An outline of the steps:
as §1

For a further data set, the system named is Pseudomonas aeruginosa. In words: Antibacterial activity against Pseudomonas aeruginosa PA14 assessed as bacterial growth inhibition at 66.7 to 0.52 microg/ml incubated overnight by serial dilution assay. The data set is classed as functional, organism-based. Particulars: dose 66.7-0.52 µg/ml. A digest of the protocol: as §1
Data set [3] concerns Mycolicibacterium smegmatis. In words: Antibacterial activity against Mycobacterium smegmatis ATCC 700084 assessed as bacterial growth inhibition at 66.7 to 0.52 microg/ml incubated overnight by serial dilution assay. In kind it is functional, organism-based. Particulars: dose 66.7-0.52 µg/ml. An outline of the steps: as §1
In a further data set the test system is Candida albicans. In words: Antifungal activity against Candida albicans DSM 1665 assessed as fungal growth inhibition at 66.7 to 0.52 microg/ml incubated overnight by serial dilution assay. In kind it is functional, organism-based. To be noted: dose 66.7-0.52 µg/ml. An outline of the steps:
as §1

Another data set concerns Mucor hiemalis. In words: Antifungal activity against Mucor hiemalis DSM 2656 assessed as fungal growth inhibition at 66.7 to 0.52 microg/mlincubated overnight by serial dilution assay. In kind it is functional, organism-based. Particulars: dose 66.7-0.52 µg/ml. An outline of the steps:
as §1

A further data set deals with Rhodotorula glutinis. The data set is described as follows: Antifungal activity against Rhodotorula glutinis DSM 10134 assessed as fungal growth inhibition at 66.7 to 0.52 microg/ml incubated overnight by serial dilution assay. In kind it is functional, organism-based. To be noted: dose 66.7-0.52 µg/ml. A digest of the protocol:
as §1

Another data set concerns Wickerhamomyces anomalus. The data set is described as follows: Antifungal activity against Pichia anomala DSM 6766 assessed as fungal growth inhibition at 66.7 to 0.52 microg/ml incubated overnight by serial dilution assay. In kind it is functional, organism-based. Particulars: dose 66.7-0.52 µg/ml. A digest of the protocol:
as §1

The test system of a further data set is KB 3-1. The data set is described as follows: Cytotoxicity against human KB-3-1 cells incubated for 5 days by MTT assay. In kind it is toxicity, cell-based. To be noted: kb 3-1, 120 h, time 5 day. A digest of the protocol:
(§2)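 MTT viability test in 96-well plates on KB3.1 (human endocervical adenocarcinoma) and L929 (mouse fibroblast) lines, reported as IC50; epothilone B positive control.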
On the technique in general: Formazan colour is commonly taken as a measure of viable cells.

The test system of another data set is L929. The data set is described as follows: Cytotoxicity against mouse L929 cells incubated for 5 days by MTT assay. To be noted: l929, 120 h, time 5 day. In kind it is toxicity, cell-based. A digest of the protocol:
as §2

The next data set relates to PC-12. In words: Induction of neurite outgrowth in NGF-treated rat PC12 cells at 5 ug/mL measured after 48 hrs by phase contrast microscopy. To be noted: dose 5.0 µg/ml. The data set is classed as functional, cell-based. An outline of the steps: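 PC-12 cells grown in RPMI-1640 with 10% heat-inactivated horse serum, 5% FBS and 2 mM L-glutamine. Seeded at 1.5 × 10^4 cells/well on collagen IV and allowed to attach 6 h at 37 °C, 7.5% CO2. Medium then switched to differentiation medium (1% horse serum) with compound at 5 μg/mL plus NGF 5 ng/mL; DMSO control. Mean neurite length from phase-contrast live imaging at 48 h; five independent experiments, one-tailed t-test.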

On to `C[C@@]12C=C(CO)[C@@H](O)C[C@H]1[C@](C)(C(=O)O)CCC2`, for which the inhibition entry (in [1]; in the data set on Staphylococcus aureus; in the data set on Bacillus subtilis; in the data set on Acinetobacter baumannii; in the data set with Escherichia coli; in [2]) was “inactive” each time. For the same compound, the inhibition entry (in the data set on Pseudomonas aeruginosa; in data set [3]; in the data set with Candida albicans; with Mucor hiemalis; with Rhodotorula glutinis; in the data set with Wickerhamomyces anomalus) was “inactive” in each case. Moreover, the Activity result in the data set on KB 3-1 and in the data set with L929 was “Non-Toxic” throughout. In addition, the outcome in the data set with PC-12 was Active.
As for `C[C@@]1(C(=O)O)CCC[C@]2(C)C3=C(COC3=O)C(=O)C[C@@H]12`, the inhibition result (in data set [1]; in the data set on Staphylococcus aureus; with Bacillus subtilis; in the data set on Acinetobacter baumannii; in the data set on Escherichia coli; in [2]) was “inactive” each time. Further, the inhibition entry (in the data set with Pseudomonas aeruginosa; in [3]; in the data set on Candida albicans; with Mucor hiemalis; in the data set with Rhodotorula glutinis; in the data set with Wickerhamomyces anomalus) was “inactive” each time. Moreover, the Activity entry in the data set with KB 3-1 and with L929 was “Non-Toxic” throughout.
On to `C[C@@]12C=C(C(=O)O)[C@@H](O)C[C@H]1[C@](C)(C(=O)O)CCC2`, for which the inhibition entry (in [1]; with Staphylococcus aureus; in the data set with Bacillus subtilis; with Acinetobacter baumannii; with Escherichia coli; in data set [2]) was “inactive” each time. The inhibition result (in the data set with Pseudomonas aeruginosa; in [3]; with Candida albicans; in the data set on Mucor hiemalis; in the data set with Rhodotorula glutinis; in the data set on Wickerhamomyces anomalus) was “inactive” throughout. Further, the Activity result in the data set on KB 3-1 and in the data set with L929 was “Non-Toxic” in each case. Further, the result with PC-12 was Active.
Take `COC(=O)[C@H]1C(C(=O)O)=CC[C@@H]2[C@]1(C)CCC[C@@]2(C)C(=O)O`: the inhibition entry (in [1]; with Staphylococcus aureus; in the data set on Bacillus subtilis; in the data set on Acinetobacter baumannii; in the data set with Escherichia coli; in [2]) was “inactive” each time. Further, the inhibition entry (with Pseudomonas aeruginosa; in [3]; in the data set on Candida albicans; in the data set with Mucor hiemalis; in the data set with Rhodotorula glutinis; in the data set on Wickerhamomyces anomalus) was “inactive” in each case. In addition, the Activity entry with KB 3-1 and in the data set on L929 was “Non-Toxic” each time.
On to `C[C@@]1(C(=O)O)CCC[C@]2(C)c3cocc3C(=O)C[C@@H]12`, for which the inhibition entry (in data set [1]; in the data set on Staphylococcus aureus; in the data set on Bacillus subtilis; in the data set with Acinetobacter baumannii; in the data set on Escherichia coli; in data set [2]) was “inactive” throughout. Moreover, the inhibition result (with Pseudomonas aeruginosa; in data set [3]; in the data set on Candida albicans; with Mucor hiemalis; in the data set on Rhodotorula glutinis; with Wickerhamomyces anomalus) was “inactive” in each case. The Activity result with KB 3-1 and in the data set with L929 was “Non-Toxic” throughout. The result in the data set on PC-12 was Active.
Regarding `C[C@]12CCC[C@@](C)(C(=O)O)[C@@H]1CC=C1CO[C@H](O)[C@@H]12`, the inhibition result (in data set [1]; in the data set with Staphylococcus aureus; in the data set on Bacillus subtilis; in the data set on Acinetobacter baumannii; in the data set on Escherichia coli; in data set [2]) was “inactive” throughout. The inhibition entry (in the data set with Pseudomonas aeruginosa; in [3]; in the data set with Candida albicans; in the data set on Mucor hiemalis; with Rhodotorula glutinis; with Wickerhamomyces anomalus) was “inactive” throughout. Moreover, the Activity entry in the data set on KB 3-1 and with L929 was “Non-Toxic” each time. The outcome in the data set with PC-12 was Active.
As for `C[C@]12CCC[C@@](C)(C(=O)O)[C@@H]1CC=C(CO)[C@H]2C=O`, the inhibition entry (in data set [1]; in the data set with Staphylococcus aureus; with Bacillus subtilis; in the data set on Acinetobacter baumannii; in the data set on Escherichia coli; in data set [2]) was “inactive” each time. Further, the inhibition result (in the data set on Pseudomonas aeruginosa; in [3]; with Candida albicans; in the data set with Mucor hiemalis; in the data set with Rhodotorula glutinis; in the data set on Wickerhamomyces anomalus) was “inactive” each time. The Activity entry with KB 3-1 and with L929 was “Non-Toxic” throughout. For the same compound, the outcome in the data set on PC-12 was Active.
Regarding `C[C@@]12C=C(CO)C(=O)C[C@H]1[C@](C)(C(=O)O)CC[C@@H]2O`, the inhibition entry (in [1]; with Staphylococcus aureus; in the data set on Bacillus subtilis; with Acinetobacter baumannii; with Escherichia coli; in data set [2]) was “inactive” throughout. Further, the inhibition result (with Pseudomonas aeruginosa; in [3]; with Candida albicans; in the data set with Mucor hiemalis; in the data set on Rhodotorula glutinis; in the data set with Wickerhamomyces anomalus) was “inactive” throughout. Further, the Activity result in the data set with KB 3-1 and in the data set on L929 was “Non-Toxic” in each case. Besides, in the data set with PC-12, the outcome was Active.
